Results reported in PMC6558985 (Nature chemical biology, 2019).

What was measured:
HeLa-WT cells [1] = test: Microtubule organization; format: cell-based, human; details: 10 µM, 4 hours
Hs-FIGL1 = biological target: T1, Hs-FIGL1 (Homo sapiens, UniProt Q6PIW4); test: Steady-state ATPase activity, NADH-coupled assay, Hs-FIGL1; format: biochemical; details: 10 µM, 0.5 mM MgATP, n = 3
T1 sequence (Q6PIW4 288-674): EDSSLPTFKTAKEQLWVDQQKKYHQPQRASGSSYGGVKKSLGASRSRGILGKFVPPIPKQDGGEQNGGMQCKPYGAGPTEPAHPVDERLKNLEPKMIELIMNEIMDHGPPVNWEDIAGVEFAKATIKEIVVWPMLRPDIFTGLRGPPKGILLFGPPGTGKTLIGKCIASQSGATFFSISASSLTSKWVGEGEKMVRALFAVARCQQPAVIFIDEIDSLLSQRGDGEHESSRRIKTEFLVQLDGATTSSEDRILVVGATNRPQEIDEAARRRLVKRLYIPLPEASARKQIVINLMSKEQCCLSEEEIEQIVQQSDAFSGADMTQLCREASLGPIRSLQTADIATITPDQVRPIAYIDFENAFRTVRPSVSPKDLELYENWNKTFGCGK
In short: (§1)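 Recombinant AAA protein constructs assayed by steady-state ATPase with NADH-coupled read-out at 0.5 mM MgATP, with test compound at 2 µM or 10 µM. Activity is reported as percent of steady-state ATPase activity, average ± s.d., n = 3.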

HeLa-N386C cells [2] = test: Live-cell imaging of GFP-spastin puncta in anaphase, HeLa-N386C; format: cell-based, human; details: 10 µM for 1 hour, 20 min after cleavage furrow ingression
Hs-spastin-N386C = test: Steady-state ATPase activity, NADH-coupled assay, Hs-spastin N386C; format: biochemical, human; details: 1 mM MgATP
human VPS4B = biological target: T2, human VPS4B (Homo sapiens, UniProt O75351); test: Steady-state ATPase activity, NADH-coupled assay, VPS4B; format: biochemical; details: 1 mM MgATP, n = 3
T2 sequence (O75351 1-444): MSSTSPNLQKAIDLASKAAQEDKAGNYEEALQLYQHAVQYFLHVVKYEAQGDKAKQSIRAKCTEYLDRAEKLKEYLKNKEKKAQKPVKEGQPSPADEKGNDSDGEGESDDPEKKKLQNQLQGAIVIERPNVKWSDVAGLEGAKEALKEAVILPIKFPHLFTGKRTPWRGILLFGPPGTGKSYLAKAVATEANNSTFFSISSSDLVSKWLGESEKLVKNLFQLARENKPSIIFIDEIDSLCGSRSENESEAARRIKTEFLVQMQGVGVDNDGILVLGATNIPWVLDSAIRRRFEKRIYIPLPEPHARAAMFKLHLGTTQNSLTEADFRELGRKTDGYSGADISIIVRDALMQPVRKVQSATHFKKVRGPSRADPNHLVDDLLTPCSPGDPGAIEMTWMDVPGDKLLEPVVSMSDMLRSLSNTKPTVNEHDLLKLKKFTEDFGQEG

Hs-PCH2 = biological target: T3, Hs-PCH2 (Homo sapiens, UniProt Q15645); test: Steady-state ATPase activity, NADH-coupled assay, Hs-PCH2; format: biochemical; details: 10 µM, 0.5 mM MgATP, n = 3
T3 sequence (Q15645 1-432): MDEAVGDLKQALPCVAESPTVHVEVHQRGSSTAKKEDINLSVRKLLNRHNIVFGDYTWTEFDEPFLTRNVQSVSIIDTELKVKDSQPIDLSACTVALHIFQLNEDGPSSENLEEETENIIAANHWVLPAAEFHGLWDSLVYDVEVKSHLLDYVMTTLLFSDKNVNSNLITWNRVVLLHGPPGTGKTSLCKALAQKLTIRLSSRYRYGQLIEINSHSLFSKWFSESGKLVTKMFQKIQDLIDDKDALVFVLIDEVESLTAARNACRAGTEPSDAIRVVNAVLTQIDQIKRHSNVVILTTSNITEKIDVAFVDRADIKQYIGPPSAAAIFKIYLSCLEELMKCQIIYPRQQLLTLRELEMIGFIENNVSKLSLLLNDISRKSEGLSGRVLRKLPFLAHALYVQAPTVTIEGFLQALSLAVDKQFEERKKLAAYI
In short: as §1

HeLa-N386C cells [3] = test: Intercellular bridge analysis; format: cell-based, human; details: 10 µM, 4.5 hours, average ± s.d., n = 3
In short: (§2)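 Fixed HeLa Flp-In T-Rex lines expressing GFP-tagged spastin M87e4, either wildtype or N386C. Cells were exposed to 0.1% DMSO or 10 µM test compound for 4.5 h, then stained for acetylated tubulin to mark intercellular bridges and imaged by immunofluorescence. Read-out is the percent of cells with a bridge: >2500 cells per condition, average ± s.d., n = 3.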

HeLa-WT cells [4] = test: Intercellular bridge analysis; format: cell-based, human; details: 10 µM, 4.5 hours
In short: as §2

Mm-VCP = Mm-VCP (Mus musculus, UniProt Q01853, I206V); test: Steady-state ATPase activity, NADH-coupled assay, Mm-VCP; format: biochemical; details: 10 µM, 0.5 mM MgATP, n = 3
In short: as §1

Xl-katanin = Xl-katanin (Xenopus laevis, UniProt Q9PUL2); test: Steady-state ATPase activity, NADH-coupled assay, Xl-katanin; format: biochemical, X. laevis; details: 10 µM, 0.5 mM MgATP, n = 3
In short: as §1

HeLa-WT cells [5] = test: CellTiter-Glo cell viability assay; format: cell-based, human; details: 10 µM, 48 h

Chain of Mm-VCP (Q01853 whole entry I206V): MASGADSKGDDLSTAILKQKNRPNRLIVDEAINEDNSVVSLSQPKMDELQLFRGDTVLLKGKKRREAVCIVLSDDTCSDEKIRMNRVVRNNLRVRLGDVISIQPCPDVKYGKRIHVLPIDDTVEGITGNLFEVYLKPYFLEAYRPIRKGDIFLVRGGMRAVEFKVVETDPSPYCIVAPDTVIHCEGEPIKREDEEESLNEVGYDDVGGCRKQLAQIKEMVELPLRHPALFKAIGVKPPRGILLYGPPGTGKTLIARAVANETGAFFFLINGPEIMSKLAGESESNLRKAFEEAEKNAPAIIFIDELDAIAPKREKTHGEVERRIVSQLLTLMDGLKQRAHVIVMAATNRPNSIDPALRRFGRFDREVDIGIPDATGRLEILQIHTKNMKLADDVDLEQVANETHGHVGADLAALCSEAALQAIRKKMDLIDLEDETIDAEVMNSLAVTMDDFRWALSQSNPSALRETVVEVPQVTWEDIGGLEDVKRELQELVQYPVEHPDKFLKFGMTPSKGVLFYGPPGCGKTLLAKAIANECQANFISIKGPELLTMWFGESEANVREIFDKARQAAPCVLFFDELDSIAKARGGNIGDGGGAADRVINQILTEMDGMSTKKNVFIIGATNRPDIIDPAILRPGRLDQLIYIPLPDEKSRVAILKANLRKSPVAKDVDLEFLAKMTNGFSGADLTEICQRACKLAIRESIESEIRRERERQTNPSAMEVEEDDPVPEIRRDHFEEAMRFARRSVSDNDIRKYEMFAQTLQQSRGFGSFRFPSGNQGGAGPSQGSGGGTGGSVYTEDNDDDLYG
Chain of Xl-katanin (Q9PUL2 whole entry): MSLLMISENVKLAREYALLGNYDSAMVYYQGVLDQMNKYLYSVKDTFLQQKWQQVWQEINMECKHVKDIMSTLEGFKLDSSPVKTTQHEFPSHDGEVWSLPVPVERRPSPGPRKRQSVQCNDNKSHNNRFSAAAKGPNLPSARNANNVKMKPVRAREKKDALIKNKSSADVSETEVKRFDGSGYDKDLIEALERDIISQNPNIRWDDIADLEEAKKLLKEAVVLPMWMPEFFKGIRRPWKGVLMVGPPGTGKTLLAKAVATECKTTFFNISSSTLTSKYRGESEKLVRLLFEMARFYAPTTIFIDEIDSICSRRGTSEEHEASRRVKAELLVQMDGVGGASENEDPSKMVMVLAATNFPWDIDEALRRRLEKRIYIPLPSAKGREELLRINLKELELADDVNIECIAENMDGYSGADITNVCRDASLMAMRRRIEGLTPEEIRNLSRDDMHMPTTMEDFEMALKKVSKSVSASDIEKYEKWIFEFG

CC(C)[C@@H]1CN(c2nc(Nc3cc(C(C)(C)C)[nH]n3)c3cc[nH]c3n2)CCN1 [spastazoline, (R)-N-(5-(tert-butyl)-1H-pyrazol-3-yl)-2-(3-isopropylpiperazin-1-yl)-7H-pyrrolo[2,3-d]pyrimidin-4-amine]
organization of microtubules (HeLa-WT cells [1]): did not result in overt changes in the organization of microtubules | inhibition of Hs-FIGL1 ATPase activity (Hs-FIGL1): did not appreciably inhibit | increase in GFP-spastin dots in HeLa-N386C with respect to wildtype (HeLa-N386C cells [2]): 1.6 fold | number of GFP-spastin dots, HeLa-N386C (HeLa-N386C cells [2]; average ± s.e.m.): 8 ± 3 | potency on Hs-spastin-N386C relative to wildtype (less potent) (Hs-spastin-N386C): > 100 fold | inhibition of ATPase activity of recombinant human VPS4 (human VPS4B): did not inhibit ATPase activity | inhibition of Hs-PCH2 ATPase activity (Hs-PCH2): did not appreciably inhibit | percent of cells with an intercellular bridge, HeLa-N386C (HeLa-N386C cells [3]): 13.6 ± 1.4% | increase in number of cells with intercellular bridges compared to DMSO control, HeLa-WT (HeLa-WT cells [4]): ~ 2 fold | percent of cells with an intercellular bridge, HeLa-WT (HeLa-WT cells [4]; average ± s.d., n = 3): 25.2 ± 1.4% | inhibition of Mm-VCP ATPase activity (Mm-VCP): did not appreciably inhibit | inhibition of Xl-katanin ATPase activity (Xl-katanin): did not appreciably inhibit | viability of HeLa cells (HeLa-WT cells [5]): did not impact the viability
